KCNK3 inh: human KCNK3 channel inhibition, primary screen. CHO-KCNK3 thallium flux, FluxOR fluorescence; active compounds read low. B-score at 10 µM. hit rate 0.84% among 340,000;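 active = B-score under library mean minus 4 SD, starting fluorescence ratio at most library mean plus 5 SD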;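 note: more negative B-score means stronger inhibition of thallium flux through KCNK3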
Target sequence (O14649 whole entry, looked up): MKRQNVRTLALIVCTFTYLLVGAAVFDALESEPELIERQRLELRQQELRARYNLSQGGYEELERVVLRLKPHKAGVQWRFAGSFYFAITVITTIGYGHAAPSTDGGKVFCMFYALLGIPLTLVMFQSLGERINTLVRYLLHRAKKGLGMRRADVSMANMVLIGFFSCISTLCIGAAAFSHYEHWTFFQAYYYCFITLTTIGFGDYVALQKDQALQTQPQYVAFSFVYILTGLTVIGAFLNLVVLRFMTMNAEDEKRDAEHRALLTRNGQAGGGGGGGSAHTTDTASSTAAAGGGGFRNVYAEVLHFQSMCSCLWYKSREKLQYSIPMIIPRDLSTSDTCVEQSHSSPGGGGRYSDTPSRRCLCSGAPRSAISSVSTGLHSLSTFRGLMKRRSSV
Cl transport mod: modulators of human KCC2 chloride dependent transport; KCC2 cells, thallium flux FluoZin-2 fluorescence; hit rate 2.2% among 190,000; B-score of Tl+ flux slope (higher = more flux/activation; lower = inhibition) at 10 µM; Q9H2X9;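 active = thallium flux slope and its plate-corrected score both differing from the plate sample mean at a set confidence after two filtering rounds, in either direction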;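 note: slope of fluorescence scaled to starting intensity during 10 to 20 s after thallium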
KCNQ1 block: inhibitors of human KCNQ1 potassium channel | CHO-K1 KCNQ1, FluxOR thallium flux fluorescence; active compounds read high | B-score at 10 µM | hit rate 1.3% among 310,000 | AID 2642;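 active = compounds whose thallium flux B-score, printed positive for inhibition, exceeds three library SD while starting fluorescence stays within three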;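 note: channel opened by potassium depolarization with thallium stimulus after 20 min compound exposure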
KCNQ1 act: potentiators or activators of human KCNQ1 potassium channel | CHO-K1 KCNQ1, thallium flux FluxOR fluorescence; active compounds read high | B-score at 10 µM | hit rate 0.35% among 310,000 | AID 2648;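 active = fluorescence ratio B-score, a plate-corrected score, at least three library SD, with initial intensity B-score within 5 SD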
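Material: CHO-K1 cells stably expressing KCNQ1. Medium: assay buffer for compound exposure, DMSO matched across wells. Reagent: K+/Tl+ depolarizing stimulus. Compound dosing: single-concentration screen. Times: 37 °C overnight plating, 90-min dark dye load, 20-min compound pretreatment. Technique: FluxOR Tl+ flux fluorescence.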
hERG protect: compounds protecting human hERG from proarrhythmic drug block. CHO-hERG, FluxOR thallium flux, dofetilide IC70 present. activation (rescue from dofetilide block), less the hit threshold, % at 10 µM. hit rate 0.51% among 310,000;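 active = activation above the mean of controls blocked by dofetilide plus 5 SD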;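 note: thallium influx through hERG after potassium depolarization seen as dye fluorescence rise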
KCNK9 inh: blocks the human KCNK9 two-pore domain potassium channel | B-score at 10 µM | hit rate 1.2% among 310,000 | Q9NPC2 | AID 488922 | HEK293 KCNK9, FluxOR thallium flux fluorescence; active compounds read low;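 active = ratio B-score over 3 SD below the library mean, with starting fluorescence within 5 SD of its mean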;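 note: negative B-score means less thallium flux so channel inhibition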
Target sequence (Q9NPC2 whole entry, looked up, the tested form may be a part): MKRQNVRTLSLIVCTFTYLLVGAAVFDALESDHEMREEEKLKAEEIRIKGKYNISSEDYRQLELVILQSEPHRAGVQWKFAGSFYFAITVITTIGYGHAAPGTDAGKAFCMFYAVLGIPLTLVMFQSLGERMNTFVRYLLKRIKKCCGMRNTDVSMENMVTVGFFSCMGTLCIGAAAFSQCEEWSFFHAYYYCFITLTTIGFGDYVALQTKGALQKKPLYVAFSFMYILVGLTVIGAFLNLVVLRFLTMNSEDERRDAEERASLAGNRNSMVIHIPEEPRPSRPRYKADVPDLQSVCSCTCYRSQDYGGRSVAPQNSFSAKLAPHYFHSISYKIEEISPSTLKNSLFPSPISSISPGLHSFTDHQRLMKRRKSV
KCC2 secondary: confirmation of human KCC2 transport modulators; shares compounds with Cl transport mod; AID 1713; HEK293-KCC2, thallium flux, FluoZin2 fluorescence; active compounds read high; normalised thallium flux (F/F0 slope) at 10 µM; hit rate 15% among 3,700;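 active = thallium flux slope above the same plate's solvent-only control mean plus 3 SD; inconclusive = the two replicate wells disagree; inactive = no significant difference from solvent-only control wells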
KCC2 bumet counter: thallium flux despite bumetanide block in KCC2 cells, secondary assay 3; shares compounds with Cl transport mod; HEK293-KCC2 + bumetanide/ouabain, thallium flux FluoZin2; active compounds read high; normalized thallium flux at 10 µM; hit rate 49% among 3,700;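 active = thallium entry rate above the same plate's blocked-transporter control wells by more than 3 SD; inconclusive = the two repeat wells disagree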;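 note: raw slope of fluorescence over initial fluorescence between 10 and 20 s after thallium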
KCC2 secondary2: confirmation of human KCC2 transport modulators | shares compounds with Cl transport mod | normalized thallium flux at 10 µM | HEK293-KCC2, thallium flux FluoZin2 fluorescence; actives lie on both sides; F/F0 rise rate, 10–20 s post-thallium | hit rate 23% among 3,700;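 active = thallium flux slope more than 3 SD above or below the plate's solvent-only control mean, mostly below; inconclusive = the two repeat wells disagreed; inactive = no significant shift from solvent-only controls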;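 note: raw slope with 0.1% DMSO as baseline and bumetanide as block control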
HEK293 Tl flux: acts in parental HEK cells, KCC2 counter-screen | shares compounds with Cl transport mod | HEK293 parental cells, thallium flux FluoZin2, ouabain; baseline-ratio fluorescence slope, 10–20 s after thallium | thallium flux rate (normalised fluorescence) at 10 µM | hit rate 46% among 3,700 | AID 1716;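 active = thallium flux rate significantly above the same plate's solvent-only control wells, beyond their mean plus 3 SD; inconclusive = the two replicate wells gave conflicting results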
KCC2 ouabain: modulates human KCC2 on retest with ouabain; shares compounds with Cl transport mod; HEK293-KCC2, thallium flux FluoZin2 fluorescence; bidirectional: low = inhibitor, high = activator; raw Tl+ flux slope (below DMSO = inhibition, above = activation) at 10 µM; hit rate 48% among 3,700; AID 1717;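 active = thallium flux slope beyond 3 SD from same-plate DMSO control mean in most replicates, usually higher, sometimes lower; inconclusive = repeat tests gave conflicting results; inactive = no significant difference from controls in most replicates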;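 note: slope of initial-normalized fluorescence between seconds 10 and 20 after thallium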
HEK293 Tl flux2: acts in parental HEK cells, second KCC2 counter-screen; shares compounds with Cl transport mod; HEK293 parental, thallium flux FluoZin-2 fluorescence slope; thallium flux slope at 10 µM; hit rate 33% among 3,700; AID 1718;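 active = thallium flux slope above the same plate's solvent-control mean plus 3 SD in both duplicate wells; inconclusive = duplicate wells that disagreed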;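 note: run without ouabain in cells lacking the KCC2 cotransporter; slope of fluorescence scaled to its starting value between 10 and 20 s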
Active calls of the source: *; i = inactive; ? = inconclusive; nt = not tested or not shown; ! = not confirmed by another sample. Most compounds without a hit are left out; they make up all but 4.1% or so of the library.

SMILES	KCNK3 inh	Cl transport mod	KCNQ1 block	KCNQ1 act	hERG protect	KCNK9 inh	KCC2 secondary	KCC2 bumet counter	KCC2 secondary2	HEK293 Tl flux	KCC2 ouabain	HEK293 Tl flux2
O=c1[nH]nc(Sc2ncnc3sccc23)n1CCc1ccccc1	i	-3.2*	i	i	-8	i	0.0096	0.0072	0.031	0.0039	0.019	0.012
CCOC(=O)N1CCN(C(=O)CSc2ccc(-c3ccccc3)nn2)CC1	i	-4.2*	i	i	4	i	0.0095	?	0.028*	0.0071	0.014*	0.011
CCCCCn1c(=S)[nH]c2ncccc2c1=O	i	57*	i	20*	12*	i	0.038*	0.12*	0.046*	?	0.094*	0.036*
Cc1ccc2c(Cl)cc(Cl)c(OCC(=O)NC(C)(C)C)c2n1	i	6.9*	i	i	-7	i	0.01	0.031*	0.03	0.018*	0.032*	?
C(=N\NC1=Nc2cccc3cccc1c23)/c1cccnc1	i	-3.8*	i	i	-11	i	0.0065	?	0.029	0.0071	0.016*	0.01
Cc1nc2[nH]c(=O)c3c(n2n1)NC1=C(C(=O)CC(C)(C)C1)C3c1ccc(F)cc1 (stereo not given)	i	nt	i	i	-16	i	0.006	0.0046	0.03	0.0068	0.018	0.01
COc1ccc(CC(=O)Nc2ccc(S(=O)(=O)N(C)C3CCN(C)CC3)cc2)cc1	i	nt	nt	nt	nt	nt	nt	nt	nt	nt	nt	nt
COc1ccc(NC(=S)NC(NC(=O)c2ccccc2Cl)C(Cl)(Cl)Cl)c([N+](=O)[O-])c1 (stereo not given)	i	-1.3	i	i	1	i	nt	nt	nt	nt	nt	nt
Cn1c(N)c(N2CCCCC2)c(=O)n(CC(=O)Nc2cccc(C#N)c2)c1=O	i	nt	nt	nt	nt	nt	nt	nt	nt	nt	nt	nt
Cc1ccc(Cn2c(SCC(=O)Nc3cc(C)on3)nc3ccccc3c2=O)cc1	i	nt	i	i	0	i	0.0065	0.0054	?	0.016*	0.027*	0.019*
O=S(=O)(Nc1nc2ccccc2nc1N1CCN(c2ccccn2)CC1)c1ccc(Cl)cc1	i	-3.1*	nt	nt	nt	nt	0.0047	0.0048	0.024*	0.0069	?	0.01
O=C(Nc1ccc(OC(F)(F)F)cc1)C1CCCN(C(=O)c2ccc(Cl)cc2)C1 (stereo not given)	i	nt	nt	nt	nt	nt	nt	nt	nt	nt	nt	nt
CC[N+](CC)(CC)CCCCOc1ccc2c(c1)C(=O)c1cc(OCCCC[N+](CC)(CC)CC)ccc1-2	i	1.8	i	i	-7	i	nt	nt	nt	nt	nt	nt
O=C(CSc1nc(-c2ccc(F)cc2)nc2c1Cc1ccccc1O2)Nc1ccc(C(=O)O)cc1	i	3.3*	nt	nt	nt	nt	0.0075	0.0074*	0.036	0.013*	0.024*	0.012*
CC(=O)Oc1cccc2c1C(=O)C1CC=CC(OC(C)=O)C1C2=O (stereo not given)	i	nt	nt	nt	nt	nt	nt	nt	nt	nt	nt	nt
Cc1ccc(-c2ccc(/C=N/NC(=O)c3ccccc3O)o2)cc1	nt	61*	i	8*	-8	i	0.02*	0.079*	0.037	0.041*	0.057*	0.015*
Cc1ccc(-c2ccc(S(=O)(=O)NCC3CCCO3)cc2)cc1 (stereo not given)	i	-4.9*	i	i	-8	i	0.0054	0.0041	0.026*	0.0078	?	0.011
CC(C)Oc1ccc2c(=O)c(-c3ccccc3)coc2c1	i	-3.6*!	i	i	-9	i	0.0032*	0.0054	0.028	?	0.014*	0.0095
CCN1C(=O)[C@H]2[C@@H](c3ccc(-c4ccc(OC)cc4)c(OC)c3)N[C@@](CC(C)C)(C(=O)OC)[C@H]2C1=O	i	nt	nt	nt	nt	nt	nt	nt	nt	nt	nt	nt
Cc1ccc(-c2n[nH]c(=S)n2/N=C/C=C\c2ccccc2[N+](=O)[O-])cc1	i	7.7*	i	i	-6	i	0.0075	0.0092*	0.033	0.011*	?	0.014*
COC(=O)C1=C(C)N(C)C(=O)NC1c1cc2c(cc1[N+](=O)[O-])OCO2 (stereo not given)	i	0.22	i	i	-5	i	nt	nt	nt	nt	nt	nt
Cc1ccc(-n2ncc3c(SCc4cccc(C)c4)ncnc32)cc1	i	6.6*	i	i	4	i	0.0074	0.022*	0.042*	0.022*	0.031*	0.026*
O=C(NC1CCCC1)C1CCCN(S(=O)(=O)c2ccc(F)cc2)C1 (stereo not given)	i	nt	i	i	-3	i	nt	nt	nt	nt	nt	nt
COc1cc(C)c(Cl)cc1S(=O)(=O)N1CCSC1	i	nt	i	i	-4	i	nt	nt	nt	nt	nt	nt
NC(=O)c1cc(S(=O)(=O)NCCc2ccc(S(N)(=O)=O)cc2)cs1	i	nt	i	i	-6	i	nt	nt	nt	nt	nt	nt
SMILES	KCNK3 inh	Cl transport mod	KCNQ1 block	KCNQ1 act	hERG protect	KCNK9 inh	KCC2 secondary	KCC2 bumet counter	KCC2 secondary2	HEK293 Tl flux	KCC2 ouabain	HEK293 Tl flux2
CCc1nc(N(CC)CC)c2oc3ccccc3c2n1	i	-2.4	i	i	-10	i	nt	nt	nt	nt	nt	nt
Cc1cc(C(=O)Nc2nc3c(s2)CCCC3)no1	i	4.4*	i	i	-13	i	0.011	0.015*	0.034	0.0091*	0.024	?
O=c1cc(-c2c(F)c(F)c(F)c(F)c2F)oc2c(F)c(F)c(F)c(F)c12	nt	-2.7*	i	i	-35	i	0.0068	?	0.031	0.0078	0.02	0.011
COc1ccc(CC(=O)Nc2sccc2C#N)cc1S(=O)(=O)N1CCOCC1	i	nt	i	i	-11	i	nt	nt	nt	nt	nt	nt
Cn1c(=O)cc(SCC(=O)N2CCN(c3ccccn3)CC2)c2ccccc21	i	-3.5*	i	i	-12	i	0.0076	0.0067	0.031	0.0069	0.018*	0.0098
Cc1cc(C)c2cc(C#N)c(N3CCCC3)nc2c1	i	8.7*	nt	nt	nt	nt	0.011	0.0059	0.036	0.007	0.026	0.01
COc1ccc(C(=O)NNC(=O)CSc2nnc(C3CC3)n2C)cc1	i	nt	i	i	-4	i	nt	nt	nt	nt	nt	nt

Screens as filed in PubChem.
